The values that follow come from ChEMBL document CHEMBL1141790, “Sodwanone S, a triterpene from the marine sponge Axinella weltneri” (J Nat Prod, 2005).

Structures are written as SMILES. In brackets after ≈: the same amount, converted by molar mass.

Type in all cases: functional, cell-based
Assay [1] is described as follows: Cytotoxicity against human ecteinascidin-743-resistant IGROV cells by SRB assay. The gist of the method: (§1)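 Compounds were run across a panel of 13 human tumor cell lines. Potency is expressed as IC50 in μg/mL.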
A general note: In SRB staining, fixed cells bind dye roughly in proportion to their protein.

The subject of assay [2] is HeLa. Nature of the assay: Cytotoxicity against human aplidine-resistant HeLa cells by SRB assay. The gist of the method:
as §1

Assay [3] relates to HeLa. Nature of the assay: Cytotoxicity against human HeLa cells by SRB assay. The gist of the method:
as §1

In a further assay the test system is HT-29. Nature of the assay: Cytotoxicity against human HT-29 cells by SRB assay. The gist of the method:
as §1

The subject of the next assay is DU-145. Nature of the assay: Cytotoxicity against human DU145 cells by SRB assay. The gist of the method: as §1
Assay [4] has as its system LoVo. Nature of the assay: Cytotoxicity against human doxorubicin-resistant LoVo cells by SRB assay. The gist of the method:
as §1

Another assay deals with PANC-1. Nature of the assay: Cytotoxicity against human PANC1 cells by SRB assay. The gist of the method: as §1
Another assay deals with A549. Nature of the assay: Cytotoxicity against human A549 cells by SRB assay. The gist of the method: as §1
The nature of assay [5]: Cytotoxicity against human IGROV cells by SRB assay. The gist of the method: as §1
For a further assay, the system named is LNCaP. Nature of the assay: Cytotoxicity against human LNCAP cells by SRB assay. The gist of the method: as §1
The test system of a further assay is SK-BR-3. Nature of the assay: Cytotoxicity against human SKBR3 cells by SRB assay. The gist of the method:
as §1

Assay [6] concerns LoVo. Nature of the assay: Cytotoxicity against human LoVo cells by SRB assay. The gist of the method:
as §1

The test system of another assay is SK-MEL-28. Nature of the assay: Cytotoxicity against human SK-MEL-28 cells by SRB assay. The gist of the method: as §1

As usually defined, the IC50 is the concentration that gives 50% inhibition. Low readings indicate higher potency, high ones lower potency.

As to `CC1=C(CC[C@H]2[C@]3(C)CCC(=O)C(C)(C)O[C@H]3CC[C@]2(C)O)[C@@]2(C)CCC(=O)C(C)(C)C2=C(O)C1=O` [SODWANONE A], the IC50 in assay [1] was 0.068 µg/mL (≈ 0.136 µM); in the assay on HeLa [2], 2.9 µg/mL (≈ 5.79 µM); with HeLa [3] it was 2.1 µg/mL (≈ 4.19 µM); in the assay with HT-29, greater than 10 µg/mL; in the assay on DU-145, 1.8 µg/mL (≈ 3.6 µM); in the assay with LoVo [4], 0.3 µg/mL (≈ 0.599 µM). For the same compound, the concentration for half-maximal inhibition (IC50) in the assay on PANC-1 was 0.7 µg/mL (≈ 1.4 µM); in the assay with A549, 3.5 µg/mL (≈ 6.99 µM); in assay [5], 1.7 µg/mL (≈ 3.4 µM); with LNCaP, 3.8 µg/mL (≈ 7.59 µM); with SK-BR-3 it was greater than 10 µg/mL; with LoVo [6] it was 8.5 µg/mL (≈ 17 µM). In the assay on SK-MEL-28, this compound returned an IC50 of 7.5 µg/mL (≈ 15 µM).

`CC1=C(CC[C@@H]2[C@@]3(CC[C@@H]4OC(C)(C)C(=O)CC[C@]42C)CO3)[C@@]2(C)CCC(=O)C(C)(C)C2=C(O)C1=O` [SODWANONE G]: the IC50 in assay [1] was 2.7 µg/mL (≈ 5.41 µM); in the assay on HeLa [2], 4.2 µg/mL (≈ 8.42 µM); with HeLa [3] it was 5.4 µg/mL (≈ 10.8 µM); with HT-29, greater than 10 µg/mL; in the assay with DU-145, greater than 10 µg/mL; with LoVo [4], 2.7 µg/mL (≈ 5.41 µM). For the same compound, the IC50 in the assay on PANC-1 was 3.1 µg/mL (≈ 6.22 µM); in the assay on A549, greater than 10 µg/mL; in assay [5] it was 5 µg/mL (≈ 10 µM); in the assay with LNCaP, 4.3 µg/mL (≈ 8.62 µM); in the assay on SK-BR-3 it was greater than 10 µg/mL; with LoVo [6], greater than 10 µg/mL. In the assay with SK-MEL-28, the IC50 is greater than 10 µg/mL.

For `C[C@H]1CC[C@@H]2OC(C)(C)[C@@H](O)CC=C2[C@@]1(C)CC[C@H]1[C@]2(C)CCC(=O)C(C)(C)O[C@H]2CC[C@]1(C)O` [SODWANONE S], the IC50 in assay [1] is 4.7 µg/mL (≈ 9.58 µM); with HeLa [2], greater than 10 µg/mL; with HeLa [3], greater than 10 µg/mL; in the assay on HT-29 it was greater than 10 µg/mL; in the assay on DU-145, greater than 10 µg/mL; in the assay on LoVo [4], 3.3 µg/mL (≈ 6.72 µM). The IC50 is 4.1 µg/mL (≈ 8.35 µM) in the assay on PANC-1; greater than 10 µg/mL in the assay with A549; greater than 10 µg/mL in assay [5]; 5 µg/mL (≈ 10.2 µM) in the assay on LNCaP; 3.8 µg/mL (≈ 7.74 µM) in the assay with SK-BR-3; 6.9 µg/mL (≈ 14.1 µM) in the assay with LoVo [6]. For the same compound, the IC50 in the assay on SK-MEL-28 was determined as 6.5 µg/mL (≈ 13.2 µM).
